Three molecules from ChEMBL document CHEMBL5653631, “A Potent and Selective ULK1 Inhibitor Suppresses Autophagy and Sensitizes Cancer Cells to Nutrient Stress” (iScience, 2018) can be followed below.

The term inhibition denotes the drop in the measured response relative to a control, in per cent.

Assay [1] has as its target T1, MAPK/MAK/MRK overlapping kinase (Homo sapiens) (UniProt Q9UQ07).
T1 sequence (whole entry): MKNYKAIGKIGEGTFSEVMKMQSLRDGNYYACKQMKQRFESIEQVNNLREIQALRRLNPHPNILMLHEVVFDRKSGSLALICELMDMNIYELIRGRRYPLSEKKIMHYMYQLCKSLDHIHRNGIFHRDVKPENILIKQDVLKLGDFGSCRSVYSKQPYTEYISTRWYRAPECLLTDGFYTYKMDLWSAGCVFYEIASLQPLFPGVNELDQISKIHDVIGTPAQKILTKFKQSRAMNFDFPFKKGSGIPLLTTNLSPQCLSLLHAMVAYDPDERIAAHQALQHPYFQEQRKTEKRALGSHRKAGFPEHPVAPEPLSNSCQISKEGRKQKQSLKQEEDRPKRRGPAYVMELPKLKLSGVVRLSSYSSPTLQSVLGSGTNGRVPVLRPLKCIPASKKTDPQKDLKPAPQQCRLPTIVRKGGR
Description: Inhibition of human recombinant MOK at 15 nM in presence of ATP by radiometric assay relative to control.

In assay [2] the target is T2, NUAK family SNF1-like kinase 1 (Homo sapiens) (UniProt O60285).
T2 sequence (whole entry): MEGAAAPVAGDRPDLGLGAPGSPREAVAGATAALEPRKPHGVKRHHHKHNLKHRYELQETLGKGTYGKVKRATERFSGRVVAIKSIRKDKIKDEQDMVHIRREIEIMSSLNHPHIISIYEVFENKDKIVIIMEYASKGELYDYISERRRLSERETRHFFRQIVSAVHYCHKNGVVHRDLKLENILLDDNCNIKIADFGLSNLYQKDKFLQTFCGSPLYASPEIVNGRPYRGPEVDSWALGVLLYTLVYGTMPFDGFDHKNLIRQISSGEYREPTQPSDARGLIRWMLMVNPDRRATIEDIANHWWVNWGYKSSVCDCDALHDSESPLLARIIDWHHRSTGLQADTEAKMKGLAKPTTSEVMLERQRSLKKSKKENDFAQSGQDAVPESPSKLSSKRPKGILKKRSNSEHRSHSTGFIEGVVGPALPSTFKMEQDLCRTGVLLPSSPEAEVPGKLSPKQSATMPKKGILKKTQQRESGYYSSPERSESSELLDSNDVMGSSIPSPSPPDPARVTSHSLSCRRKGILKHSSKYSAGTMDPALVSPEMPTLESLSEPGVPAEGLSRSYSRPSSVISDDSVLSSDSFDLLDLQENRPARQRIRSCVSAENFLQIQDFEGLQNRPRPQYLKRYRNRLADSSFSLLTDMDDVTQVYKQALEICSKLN
Briefly: Inhibition of human recombinant NuaK1 at 15 nM in presence of ATP by radiometric assay relative to control.

Assay [3] deals with Calcium/calmodulin-dependent protein kinase type II subunit alpha (Homo sapiens) (UniProt Q9UQM7). Description: Inhibition of human recombinant CaMK2a at 15 nM in presence of ATP by radiometric assay relative to control.
Chain of Calcium/calmodulin-dependent protein kinase type II subunit alpha (Homo sapiens) (Q9UQM7 whole entry): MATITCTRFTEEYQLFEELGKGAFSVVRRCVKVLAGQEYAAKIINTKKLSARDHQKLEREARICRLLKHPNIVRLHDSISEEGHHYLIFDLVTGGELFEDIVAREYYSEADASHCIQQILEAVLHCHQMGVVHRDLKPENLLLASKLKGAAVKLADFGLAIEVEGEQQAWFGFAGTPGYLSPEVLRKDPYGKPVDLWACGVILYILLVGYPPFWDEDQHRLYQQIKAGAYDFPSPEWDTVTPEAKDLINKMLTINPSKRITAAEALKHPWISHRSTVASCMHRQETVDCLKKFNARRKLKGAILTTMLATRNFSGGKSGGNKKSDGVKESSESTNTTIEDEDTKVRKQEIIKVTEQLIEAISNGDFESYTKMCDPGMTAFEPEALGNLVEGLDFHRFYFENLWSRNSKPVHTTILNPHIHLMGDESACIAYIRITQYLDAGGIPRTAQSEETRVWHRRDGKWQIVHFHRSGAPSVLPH
The target of assay [4] is DNA-PK/Ku70/Ku85 (Homo sapiens) (UniProt P78527+P12956+P13010). Briefly: Inhibition of human recombinant DNAPK at 15 nM related to control ULK1. Format: protein-complex assay.
Assay [5] deals with Serine/threonine-protein kinase N2 (Homo sapiens) (UniProt Q16513). Briefly: Inhibition of human recombinant PKN2 at 40 nM in presence of ATP by radiometric assay relative to control.
Chain of Serine/threonine-protein kinase N2 (Homo sapiens) (Q16513 whole entry, looked up): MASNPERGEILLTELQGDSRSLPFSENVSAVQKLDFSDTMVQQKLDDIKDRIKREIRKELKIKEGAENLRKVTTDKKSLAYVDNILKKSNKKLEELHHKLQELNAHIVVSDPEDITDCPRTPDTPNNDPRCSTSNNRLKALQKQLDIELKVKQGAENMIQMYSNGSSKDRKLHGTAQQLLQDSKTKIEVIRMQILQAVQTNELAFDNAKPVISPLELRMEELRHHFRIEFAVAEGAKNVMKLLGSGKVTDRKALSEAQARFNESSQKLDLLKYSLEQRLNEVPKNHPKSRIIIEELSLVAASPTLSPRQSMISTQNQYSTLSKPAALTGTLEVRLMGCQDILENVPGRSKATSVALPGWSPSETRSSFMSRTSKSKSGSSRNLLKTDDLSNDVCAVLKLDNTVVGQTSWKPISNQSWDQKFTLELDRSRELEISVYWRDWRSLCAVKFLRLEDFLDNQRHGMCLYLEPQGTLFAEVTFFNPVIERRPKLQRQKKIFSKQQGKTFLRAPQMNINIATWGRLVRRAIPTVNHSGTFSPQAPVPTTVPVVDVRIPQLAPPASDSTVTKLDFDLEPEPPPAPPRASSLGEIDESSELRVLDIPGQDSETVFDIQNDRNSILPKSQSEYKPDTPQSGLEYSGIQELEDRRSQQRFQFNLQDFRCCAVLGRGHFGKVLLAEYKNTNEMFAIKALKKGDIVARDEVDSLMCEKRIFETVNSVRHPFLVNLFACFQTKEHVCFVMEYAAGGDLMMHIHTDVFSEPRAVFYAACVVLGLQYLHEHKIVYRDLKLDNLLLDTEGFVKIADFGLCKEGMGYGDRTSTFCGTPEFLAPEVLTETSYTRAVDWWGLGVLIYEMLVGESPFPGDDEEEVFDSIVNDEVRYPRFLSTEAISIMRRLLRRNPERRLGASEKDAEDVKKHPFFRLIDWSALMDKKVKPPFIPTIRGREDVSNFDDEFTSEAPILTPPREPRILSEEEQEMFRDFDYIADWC
Assay [6] deals with Serine/threonine-protein kinase 25 (Homo sapiens) (UniProt O00506). Briefly: Inhibition of human recombinant YSK1 at 40 nM in presence of ATP by radiometric assay relative to control.
Chain of Serine/threonine-protein kinase 25 (Homo sapiens) (O00506 whole entry, looked up): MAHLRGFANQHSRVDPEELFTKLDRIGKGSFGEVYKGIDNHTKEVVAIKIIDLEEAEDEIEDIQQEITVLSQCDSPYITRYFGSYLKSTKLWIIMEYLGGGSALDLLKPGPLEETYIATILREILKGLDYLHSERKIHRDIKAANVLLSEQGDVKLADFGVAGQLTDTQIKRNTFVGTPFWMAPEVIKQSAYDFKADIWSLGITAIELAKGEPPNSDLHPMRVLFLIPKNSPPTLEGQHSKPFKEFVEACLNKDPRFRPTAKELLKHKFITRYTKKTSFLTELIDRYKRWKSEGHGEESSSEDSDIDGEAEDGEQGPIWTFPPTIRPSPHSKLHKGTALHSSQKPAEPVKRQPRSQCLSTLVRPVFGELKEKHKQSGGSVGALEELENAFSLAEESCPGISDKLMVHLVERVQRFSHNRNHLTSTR
The species entered for assay [7] is Homo sapiens. Description: Inhibition of human recombinant p70S6K at 40 nM in presence of ATP by radiometric assay relative to control.
The target in assay [8] is Mitogen-activated protein kinase 14 (Homo sapiens) (UniProt Q16539). Description: Inhibition of human recombinant p38alpha at 40 nM related to control ULK1.
Chain of Mitogen-activated protein kinase 14 (Homo sapiens) (Q16539 whole entry): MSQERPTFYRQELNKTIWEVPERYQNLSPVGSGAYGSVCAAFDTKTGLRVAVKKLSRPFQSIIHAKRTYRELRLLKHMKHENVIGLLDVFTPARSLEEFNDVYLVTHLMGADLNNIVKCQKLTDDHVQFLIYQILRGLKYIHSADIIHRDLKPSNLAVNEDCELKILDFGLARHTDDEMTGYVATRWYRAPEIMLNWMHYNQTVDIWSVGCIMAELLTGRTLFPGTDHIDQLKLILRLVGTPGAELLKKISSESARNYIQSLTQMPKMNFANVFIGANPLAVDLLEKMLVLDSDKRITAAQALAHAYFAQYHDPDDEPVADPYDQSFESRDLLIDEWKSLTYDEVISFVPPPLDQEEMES
The subject of assay [9] is U2OS. Description: Inhibition of autophagy in human U2OS cells assessed as BafA1-induced LC3B-II accumulation preincubated with compound for 3 hrs followed by BafA1 induction and measured after 1.5 hr under starvation condition by immunoblotting analysis. The conditions noted are these: dose <= 5.0 µM, time 4.5 hrs. The assay is classed as functional, cell-based. Summed up:
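U2OS cells kept 3 hr in full growth medium or HBSS-based starvation medium with or without inhibitor; BafA1-induced LC3B-II accumulation quantified by immunoblotting against β-actin.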
A general note: In western blotting, separated proteins are transferred to a membrane and probed.

Assay [10] addresses T3, Serine/threonine-protein kinase A-Raf (Homo sapiens) (UniProt P10398).
T3 sequence (whole entry): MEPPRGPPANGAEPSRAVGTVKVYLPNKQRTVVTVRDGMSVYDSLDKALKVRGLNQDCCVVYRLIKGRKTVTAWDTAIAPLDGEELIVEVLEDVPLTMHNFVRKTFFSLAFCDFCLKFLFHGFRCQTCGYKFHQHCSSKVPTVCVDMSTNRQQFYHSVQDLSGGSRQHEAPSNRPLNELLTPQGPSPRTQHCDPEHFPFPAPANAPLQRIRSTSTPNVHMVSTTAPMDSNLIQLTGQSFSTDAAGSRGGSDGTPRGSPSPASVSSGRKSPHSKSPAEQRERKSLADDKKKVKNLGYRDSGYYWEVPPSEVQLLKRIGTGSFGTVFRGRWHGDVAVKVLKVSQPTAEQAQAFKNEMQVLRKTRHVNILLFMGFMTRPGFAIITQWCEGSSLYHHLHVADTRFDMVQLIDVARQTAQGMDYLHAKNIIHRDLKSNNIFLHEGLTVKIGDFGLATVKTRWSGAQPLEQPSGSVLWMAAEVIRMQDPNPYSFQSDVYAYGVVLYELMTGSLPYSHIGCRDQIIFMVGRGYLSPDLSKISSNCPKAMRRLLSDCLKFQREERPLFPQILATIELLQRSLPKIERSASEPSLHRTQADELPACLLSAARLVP
Description: Inhibition of human recombinant ARAF at 500 nM in presence of ATP by radiometric assay relative to control. Summed up:
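Panel of 327 recombinant human kinases, each assayed in vitro by radiometric activity assay in duplicate at a single inhibitor concentration per compound, chosen with reference to its ULK1 inhibition. Activity remaining was expressed as percent of vehicle control, and percent inhibition was calculated as 100 minus percent activity remaining.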

Assay [11] deals with Activated CDC42 kinase 1 (Homo sapiens) (UniProt Q07912). Briefly: Inhibition of human recombinant ACK at 500 nM in presence of ATP by radiometric assay relative to control. Summed up:
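Panel of 327 recombinant human kinases in radiometric activity assays, each screened in duplicate at a single inhibitor concentration; percent activity remaining relative to vehicle control, percent inhibition taken as 100 minus activity remaining.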

Assay [12] deals with Serine/threonine-protein kinase MAK (Homo sapiens) (UniProt P20794). Briefly: Inhibition of human recombinant MAK at 500 nM in presence of ATP by radiometric assay relative to control.
Chain of Serine/threonine-protein kinase MAK (Homo sapiens) (P20794 whole entry, looked up): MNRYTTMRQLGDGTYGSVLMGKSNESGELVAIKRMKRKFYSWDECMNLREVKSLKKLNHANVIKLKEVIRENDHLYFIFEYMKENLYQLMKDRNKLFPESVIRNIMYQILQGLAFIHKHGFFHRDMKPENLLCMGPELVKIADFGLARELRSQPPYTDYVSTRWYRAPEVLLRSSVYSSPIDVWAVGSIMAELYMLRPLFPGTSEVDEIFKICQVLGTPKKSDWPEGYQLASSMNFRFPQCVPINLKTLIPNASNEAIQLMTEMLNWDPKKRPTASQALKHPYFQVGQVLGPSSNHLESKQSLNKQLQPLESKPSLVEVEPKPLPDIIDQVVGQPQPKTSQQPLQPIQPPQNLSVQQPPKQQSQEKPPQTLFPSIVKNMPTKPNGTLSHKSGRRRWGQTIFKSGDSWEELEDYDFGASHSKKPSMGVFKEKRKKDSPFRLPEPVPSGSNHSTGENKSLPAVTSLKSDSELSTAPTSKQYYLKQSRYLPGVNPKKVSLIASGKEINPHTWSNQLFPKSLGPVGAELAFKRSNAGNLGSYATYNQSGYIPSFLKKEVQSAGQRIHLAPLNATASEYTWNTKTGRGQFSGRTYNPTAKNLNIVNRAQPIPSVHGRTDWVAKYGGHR
The target in assay [13] is Vascular endothelial growth factor receptor 1 (Homo sapiens) (UniProt P17948). Briefly: Inhibition of human recombinant FLT1 at 500 nM in presence of ATP by radiometric assay relative to control.

Chain of Activated CDC42 kinase 1 (Homo sapiens) (Q07912 whole entry, looked up): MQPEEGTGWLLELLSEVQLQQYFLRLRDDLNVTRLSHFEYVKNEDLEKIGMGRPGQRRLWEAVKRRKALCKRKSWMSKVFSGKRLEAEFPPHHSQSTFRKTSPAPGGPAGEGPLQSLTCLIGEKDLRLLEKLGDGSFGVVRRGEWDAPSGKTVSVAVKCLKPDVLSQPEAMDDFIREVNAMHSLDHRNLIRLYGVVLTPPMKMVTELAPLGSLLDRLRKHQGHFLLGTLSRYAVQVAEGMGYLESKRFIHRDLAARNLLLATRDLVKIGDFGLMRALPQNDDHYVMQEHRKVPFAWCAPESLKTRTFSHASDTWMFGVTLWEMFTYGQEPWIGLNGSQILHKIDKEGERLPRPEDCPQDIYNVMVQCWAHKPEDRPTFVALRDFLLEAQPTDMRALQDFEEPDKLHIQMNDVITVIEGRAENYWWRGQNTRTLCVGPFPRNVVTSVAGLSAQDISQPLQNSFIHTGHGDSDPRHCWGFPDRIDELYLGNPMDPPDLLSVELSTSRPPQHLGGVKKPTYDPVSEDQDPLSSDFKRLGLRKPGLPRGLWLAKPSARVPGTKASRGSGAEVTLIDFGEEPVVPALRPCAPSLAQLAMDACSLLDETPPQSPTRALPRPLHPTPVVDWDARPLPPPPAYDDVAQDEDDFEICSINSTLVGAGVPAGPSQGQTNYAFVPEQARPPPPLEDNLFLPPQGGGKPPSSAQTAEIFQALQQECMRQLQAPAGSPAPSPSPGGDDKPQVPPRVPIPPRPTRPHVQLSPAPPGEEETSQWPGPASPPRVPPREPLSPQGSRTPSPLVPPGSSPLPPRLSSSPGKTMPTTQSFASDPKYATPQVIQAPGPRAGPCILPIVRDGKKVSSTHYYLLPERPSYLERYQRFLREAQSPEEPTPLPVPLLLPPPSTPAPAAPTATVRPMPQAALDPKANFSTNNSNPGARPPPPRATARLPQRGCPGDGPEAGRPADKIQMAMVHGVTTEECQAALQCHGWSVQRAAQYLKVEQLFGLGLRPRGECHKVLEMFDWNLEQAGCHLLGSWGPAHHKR

`CC(C)[C@H](NC(=O)c1cc(-c2cnn3cc(-c4ccc(OCCN5CCCCC5)cc4)cnc23)cs1)C(F)(F)F`: the figures for the inhibition in assay [1], in assay [2] and in assay [3] were 5%, 27% and 41%, respectively. Moreover, the fold change (FC) in assay [4] was found to be 0.
`O=C(N[C@@H](C1CC1)C(F)(F)F)c1cc(-c2cnn3cc(-c4ccc(F)cc4)cnc23)cs1`: the inhibition in assay [5] was 0%; in [6], 0%; in assay [7], 2%; in [9], “Dose-Dependent Effect”. Further, the fold change (FC) in assay [8] is 0.01.
Consider `CNC(=O)c1ccccc1Oc1nc(Nc2cc(OC)c(OC)c(OC)c2)ncc1Br`, for which the inhibition in assay [10] was 0%; in [11] it was 31%; in [12], 36%; in assay [13], 2%.
